Compound activity as filed in PubChem.
SIAE primary = blocks human sialic acid acetylesterase | 370,000 tested, 0.69% active | SIAE FP-Rh probe binding, fluorescence polarization | inhibition, % at 9.66 µM | Q9HAT2;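 active = inhibition above a cutoff: mean of compounds within the control limits plus 3 SD of those, cut at about 17% in these data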;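 also: 0% = plate median of compound wells and 100% = probe without SIAE protein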
mABHD4 FP = inhibitors of mouse ABHD4. inhibition, % at 8.92 µM. 370,000 tested, 0.54% active. purified mABHD4, FP-Rh probe fluorescence polarization;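 active = inhibition exceeding the mean over every tested compound plus 3 SD, cut at about 30% in these data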;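 also: 0% = plate median of compound wells and 100% = S159A mutant with DMSO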
Target sequence (Q8VD66 whole entry, looked up): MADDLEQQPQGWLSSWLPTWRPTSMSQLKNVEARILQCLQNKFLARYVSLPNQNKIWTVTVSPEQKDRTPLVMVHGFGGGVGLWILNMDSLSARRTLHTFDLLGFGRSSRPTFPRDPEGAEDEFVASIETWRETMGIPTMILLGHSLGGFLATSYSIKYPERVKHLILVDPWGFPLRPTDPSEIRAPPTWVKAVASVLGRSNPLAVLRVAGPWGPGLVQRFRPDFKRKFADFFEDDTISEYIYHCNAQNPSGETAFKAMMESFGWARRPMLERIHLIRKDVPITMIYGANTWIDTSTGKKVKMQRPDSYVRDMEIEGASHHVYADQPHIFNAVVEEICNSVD
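Test system: mABHD4 protein | Buffer or medium: HEPES pH 7.0 buffer, 150 mM NaCl, 0.01% Pluronic F-127 | Probe or stimulus: FP-Rh fluorescent activity-based probe, added after compound pre-incubation | Timing: Pre-incubation 45 min, probe exposure 60 min, at 25 °C | Technique: Fluorescence polarization, excitation 525 nm, emission 598 nm, BODIPY TMR filters | Repeats: Single well per compound (singlicate)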
TCR-CD3 inh = inhibitors of human TCR-CD3 interaction | TAMRA-labeled TCR probe fluorescence, biochemical | 360,000 tested, 0.37% active | AID 651800 | inhibition, % at 9.4 µM; in the data active = inhibition above about 19%;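 also: recombinant mutant TCR 2C K166C tagged with TAMRA read by polarization; 0% = receptor in buffer alone and 100% = receptor with positive control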
DDE Tn7 FP inh = disrupts Tn7 cyclic peptide binding to fibrin D-Dimer-E complex; P02675; FP displacement of FITC-Tn7 peptide from fibrin DD(E); 0% = median of compound wells per plate; inhibition, % at 8.3 µM; 370,000 tested, 0.13% active; AID 720508;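 active = inhibition above the mean of compounds falling within the control limits plus 3 SD of them, cut at about 14% in these data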;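 also: 0% = plate median of compound wells and 100% = 10 µM Aha-Tn7 peptide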
Target sequence (P02675 whole entry, looked up): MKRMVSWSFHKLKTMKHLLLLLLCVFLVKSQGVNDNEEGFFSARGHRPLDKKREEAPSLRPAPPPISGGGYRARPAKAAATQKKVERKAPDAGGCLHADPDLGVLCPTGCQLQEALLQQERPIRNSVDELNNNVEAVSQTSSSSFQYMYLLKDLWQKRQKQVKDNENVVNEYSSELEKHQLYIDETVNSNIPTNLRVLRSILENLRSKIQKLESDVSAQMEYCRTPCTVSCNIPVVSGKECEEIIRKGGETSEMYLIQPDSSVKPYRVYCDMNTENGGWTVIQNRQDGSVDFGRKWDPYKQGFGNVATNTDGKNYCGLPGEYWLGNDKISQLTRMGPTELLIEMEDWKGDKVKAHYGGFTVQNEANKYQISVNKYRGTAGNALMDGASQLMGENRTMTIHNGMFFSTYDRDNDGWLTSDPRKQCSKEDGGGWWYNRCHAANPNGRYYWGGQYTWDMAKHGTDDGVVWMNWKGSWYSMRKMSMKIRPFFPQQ
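system = human fibrin DD(E) protein | quantity = DD(E) 2 µM final | medium = Tris/NaCl/CaCl2 buffer, pH 7.8 | also added = labelled Tn7 tracer, 0.1 µM | compound dosing = single point at 8.3 µM | timing = compound with protein 10 min, then 3 h after probe, room temperature | signal = FP measurement | benchmarks = Aha-Tn7 high control | repeats = one replicate per compound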
HTRA1 inhibitor = inhibitors of human serine peptidase HTRA1; Q92743; recombinant HTRA1, FP-rhodamine activity-based probe, fluorescence polarization; inhibition, % at 5.96 µM; 340,000 tested, 0.5% active; in the data active = inhibition above about 36%;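 also: 0% = enzyme with DMSO and 100% = wells lacking enzyme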
Tn6 DDE FP = disrupts Tn6 cyclic peptide binding to fibrin D-Dimer-E complex; P02675; 370,000 tested, 0.21% active; Fibrin DD(E) TRITC-Tn6 fluorescence polarization displacement; inhibition, % at 8.3 µM;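 active = inhibition above a per-campaign cutoff: mean of compounds within control limits plus 3 SD, cut at about 15% in these data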;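 also: 0% = median of all compound wells on the plate and 100% = blocking peptide control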
SIAE inh conf = human SIAE inhibition, confirmation; shares compounds with SIAE primary; SIAE FP-Rh activity-based probe, fluorescence polarization; inhibition, % at 9.66 µM; 2,300 tested, 13% active; AID 1117263;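 active = mean inhibition of the replicates above the hit cutoff set in the primary screen, cut at about 17% in these data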;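 also: 0% = SIAE with DMSO and probe and 100% = probe without SIAE; inhibitors lower polarization as more probe stays unbound to SIAE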
* hit, by the source's call; . = no result given. The list is not random: actives were taken first. Their share in the collection is about 1.8%.

SMILES | SIAE primary | mABHD4 FP | TCR-CD3 inh | DDE Tn7 FP inh | HTRA1 inhibitor | Tn6 DDE FP | SIAE inh conf
COc1cc2c(cc1OC)C(=O)C(c1ccc3c(c1)OCO3)CC2 (stereo not drawn) | 2.5 | 0.3 | 0.4 | -13.6 | -2.0 | 8.6 | .
CC(=O)Oc1c2occc2cc2ccc(=O)oc12 | 19.7* | 13.8 | -0.2 | 2.5 | 14.0 | 2.4 | 2.3
O=C(NCc1ccccc1Cl)c1ccc(Cn2cc(C(F)(F)F)ccc2=O)cc1 | 2.6 | -8.6 | -0.2 | 7.2 | -12.0 | -7.1 | .
CN(C)c1nc(N)nc(CSc2nc3c(c(=O)n(C)c(=O)n3C)n2Cc2ccccc2F)n1 | 5.5 | -1.5 | 3.0 | -2.3 | 6.5 | 2.4 | .
O=C(c1ccccc1)c1cccc(C(=O)c2ccccc2)c1 | . | . | . | . | -16.2 | . | .
NC(=O)c1ccc(NC(=O)c2cc(S(=O)(=O)N3CCCCC3)ccc2N2CCOCC2)cc1 | 21.2* | 5.2 | -0.5 | 1.2 | -2.9 | 12.6 | -3.4
CC(C)CN1C(=O)[C@@]2(CC(=O)N(C)C2c2ccccc2)c2cc(-n3cc(C(C)(C)O)nn3)ccc21 (stereo partly drawn) | 0.9 | -2.4 | . | -3.8 | . | -3.7 | .
CC(=O)C(Cc1ccccc1)NC(=O)CCl (stereo not drawn) | -1.9 | -2.1 | 4.2 | -2.2 | -5.9 | 4.5 | .
O=Nc1c(O)[nH]c2ccc(Cl)cc12 | 28.3* | 3.2 | -10.8 | -1.3 | 14.3 | -2.5 | 24.6*
CCCCNC(=O)C1CCCN1C(=O)Nc1cccc(C)c1 (stereo not drawn) | 4.5 | 6.1 | . | 2.9 | . | 12.1 | .
Cc1cc(N2CCNC[C@@H]2C)ccc1N1CCN(Cc2ccccc2)[C@H](C)C1 | 8.4 | 5.9 | 7.5 | 0.6 | . | 2.4 | .
O=C(NCc1ccccc1)[C@H]1CCCN1C(=O)[C@H]1CCCN1C(=O)c1ccc(F)c(F)c1 | 18.2* | -1.4 | 6.7 | 12.5 | . | -5.0 | -0.9
O=C(O)c1cc(N/N=C/c2ccc(-c3ccccc3)cc2)ccc1Cl | -1.9 | 11.1 | 5.0 | 12.6 | 10.9 | 1.1 | .
O=C(Oc1cccc2c(O)cccc12)c1ccco1 | 17.8* | 23.6 | 3.0 | -6.9 | 24.2 | 0.6 | -1.9
COc1ccc2[nH]c(O)c(N=O)c2c1 | 25.5* | 9.5 | 11.0 | -2.6 | 9.5 | 0.0 | 23.2*
O=C(NC(C(=O)N/N=C/c1cccc2ccccc12)c1n[nH]c(=O)c2ccccc12)c1ccccc1 (stereo not drawn) | -137.1 | -88.4 | 8.6 | 4.0 | -71.7 | -6.2 | .
C=CCN1C(=O)[C@@H](CC(=O)NCC2CCCCC2)[C@]2(C(=O)OCC)CCCCC/C=C/12 | 9.5 | -2.8 | . | 0.4 | . | -6.6 | .
Cc1cnc(CN(C)C(=O)c2ccc3oc(Cc4ccc(Cl)cc4)nc3c2)[nH]1 | 17.6* | 3.1 | 1.1 | -10.6 | 0.6 | -4.0 | 0.3
Cc1cccc(-c2cccc3c4c([nH]c23)[C@@H]2C[C@H](N(C)C(=O)c3ccccc3F)[C@H]([C@H](C)O)CN2CC4)c1 | 4.7 | 5.2 | . | -3.6 | . | 0.0 | .
O=C(Nc1ccncc1)C1CCN(S(=O)(=O)c2cccc(C(F)(F)F)c2)CC1 | 18.2* | 3.5 | 4.1 | 8.2 | 10.9 | -2.4 | -0.1
CCC(=O)NC(/C=C/c1ccccc1)c1cc([N+](=O)[O-])c2cccnc2c1O (stereo not drawn) | 5.2 | 4.7 | 3.3 | 4.7 | . | 8.2 | .
C[C@@H](CO)N(Cc1cn(Cc2ccccc2)nn1)S(=O)(=O)c1ccccc1Br | 1.7 | -5.5 | . | -3.8 | . | -0.6 | .
Cc1ccc(C(=O)OCc2nc3ccsc3c(=O)[nH]2)o1 | 4.3 | 3.3 | 0.9 | 5.9 | -1.1 | -0.5 | .
O=C(N/N=C/c1ccoc1)c1cc(Br)ccc1O | 18.6* | 6.9 | 17.3 | 5.7 | 10.3 | -1.7 | 7.6
CC(=O)Nc1nc(C)c(-c2csc(Nc3cccc(C(C)=O)c3)n2)s1 | 42.0* | 21.1 | -11.9 | -2.4 | 11.7 | -3.2 | 64.7*
SMILES | SIAE primary | mABHD4 FP | TCR-CD3 inh | DDE Tn7 FP inh | HTRA1 inhibitor | Tn6 DDE FP | SIAE inh conf
CCc1cccc(NC(=O)Nc2cccs2)c1 | 17.2* | -1.4 | 0.2 | 5.8 | 2.9 | -1.0 | 4.5
COCCNC(=O)c1cccc(OC2CCN(Cc3cccc(C(C)=O)c3)CC2)c1 | 26.5* | -1.0 | -2.0 | 4.2 | 6.0 | 0.4 | 1.6
Cn1c(N)c(N=O)c(=O)n(C)c1=O | 17.1* | -0.5 | 6.3 | 4.1 | 0.9 | 1.9 | 1.5
CCCn1ncc([C@@H]2C[C@H]3CN(Cc4cccc(Cl)c4)C(=O)[C@]34CCCN24)c1C | 18.2* | -1.2 | 14.1 | 2.1 | 4.6 | 4.6 | -3.9
CCn1c(CO)nc2c1c(=O)[nH]c(=O)n2Cc1ccccc1 | 19.6* | 0.2 | -0.5 | 4.2 | 4.4 | 1.7 | -2.2
Cc1ccccc1C(=O)Oc1cccc2c(O)cccc12 | 12.7 | -9.6 | 1.3 | 4.2 | -6.2 | 5.5 | .
NC(=S)N/N=C/c1ccccc1[N+](=O)[O-] | 6.6 | 3.8 | -6.8 | 3.0 | -2.2 | 2.8 | .
CCOC(=O)N/N=C/c1ccc(N(CC)CC)cc1O | 17.9* | 6.6 | -3.7 | 2.7 | 0.3 | 4.5 | -1.8
NNc1nc2ccc(Cl)cc2s1 | 23.0* | -1.9 | 0.7 | 11.3 | 19.0 | -2.9 | 0.6
CCOc1ccc(/C=N/NC(=O)c2cc3c(OC)cc(OC)cc3[nH]2)cc1OC | 43.0* | 8.0 | -2.5 | -3.9 | 5.0 | -9.9 | 0.2
COc1ccc2oc(=O)c(-c3csc(Nc4cccc(O)c4)n3)cc2c1 | 39.2* | 10.6 | 0.7 | -6.6 | -6.8 | -19.5 | -4.8
CCCC(=O)NC(c1cccc([N+](=O)[O-])c1)c1ccc2cccnc2c1O (stereo not drawn) | 9.1 | 17.4 | 0.7 | 8.5 | 22.1 | -0.1 | .
COc1ccc(Br)cc1CSC(=N)N | -3.1 | 3.8 | 6.4 | -0.6 | 4.2 | -3.6 | .
COc1ccc(OCCC(=O)Nc2ccc(S(N)(=O)=O)cc2)cc1 | 18.4* | -0.1 | -2.4 | -1.9 | -8.5 | -2.6 | -1.1
Cc1c(NC(=S)NC(=O)c2cccc(Br)c2)c(=O)n(-c2ccccc2)n1C | 17.1* | -1.4 | 0.7 | 0.7 | -4.7 | -0.1 | 3.3
CCOc1ccc(-n2c(SCC(=O)c3ccccc3Cl)nnc2-c2ccncc2)cc1 | 4.4 | -8.7 | . | -1.5 | . | 5.2 | .
COc1ccc(S(=O)(=O)N(C)C[C@@H]2Oc3c(NC(=O)Nc4ccccc4)cccc3C(=O)N([C@@H](C)CO)C[C@H]2C)cc1 | -7.4 | -12.6 | . | 4.9 | . | -3.3 | .
CN1C(=O)C[C@@](C#N)(C(=O)NCc2ccc3c(c2)OCO3)[C@H]1c1ccccc1 | 2.0 | 6.4 | . | -5.9 | . | 10.9 | .
COc1ccccc1CN1CCNC(=O)C1CC(=O)NCCCn1cccn1 (stereo not drawn) | 40.0* | 4.5 | 4.1 | -1.1 | -5.1 | 1.9 | 8.1
COc1cc(N=Cc2c(CO)cnc(C)c2O)cc(OC)c1OC | 7.3 | 2.9 | -4.8 | 1.8 | -2.0 | 8.8 | .
Cc1ccccc1C(=O)N(C)[C@H]1C[C@H]2c3[nH]c4c(-c5ccccc5)cccc4c3CCN2C(=O)[C@H]1[C@H](C)O | -3.9 | -10.6 | -4.1 | 2.4 | . | 0.5 | .
